The list is not random: actives were taken first. Their share in the collection is about 1.1%.
Yeast eIF2B: eIF2B (yeast) activity modulation. S. cerevisiae eIF2B-epsilon R284H, GCN4-lacZ luminescence. 0.91% of 27,000 active. inhibition, % at 25 µM (by protocol);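 active = mutant luminescence inhibited past about 50% while wild type luminescence and mutant growth stay under set limits, limit read from the data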
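Times: 16 h growth with compound at 30 °C, 90 min Beta-Glo step; Assay system: yeast eIF2B-epsilon R284H mutant carrying GCN4–beta-galactosidase fusion; Measure: % inhibition of reporter signal and growth versus controls; Dosing: one concentration, 25 µM, 0.25% DMSO; Buffer or medium: YPD yeast growth medium; Measured by: Beta-Glo luminescence plus absorbance at 595 nm.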
Yeast growth tox: Inhibits yeast growth, turbidity readout; growth inhibition, % at 25 µM (by protocol); 0.3% of 30,000 active; AID 685; S. cerevisiae wild-type growth, A595 turbidity, 16 h;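 active = mutant and wild-type yeast strains alike exhibit over 30% growth inhibition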
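Test system: Wild-type and eIF2Bepsilon-R284H mutant S. cerevisiae, screened separately | Dosing: Single 25 µM compound dose in 0.2% DMSO | Schedule: 16 h compound exposure during growth at 30 °C | Detection: A595 turbidity | Evaluation: Growth inhibition (%) versus cell controls and blanks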
Of the large screens only hits and unclear results are named; the others gave an inactive call.

CCCn1c(N)c(C(=O)CSc2nc(C)cs2)c(=O)n(C)c1=O	none
COc1cc(S(=O)(=O)N(Cc2cccnc2)Cc2ccco2)ccc1-n1cnnn1	Yeast eIF2B 53
COc1cccc(-c2nc(NCc3ccco3)c3ccccc3n2)c1O	none
Brc1cnc(N2CCOCC2)nc1N1CCCCC1	none
CCOC(=O)CSc1cc(=O)n(C)c2cc(Cl)ccc12	none
CC1CCC(C(C)C)C(OC(=O)CSc2n[nH]c(=O)[nH]c2=O)C1 (configuration not stated)	none
Cc1ccnc2nc(C(=O)Nc3ccc(N4CCOCC4)cc3)nn12	Yeast eIF2B 53
NS(=O)(=O)c1cc(C(=O)N2CCc3ccccc32)c(Cl)cc1Cl	none (no result: Yeast eIF2B)
CC(Sc1c[nH]c2ccccc12)C(=O)O (configuration not stated)	none
Cc1cc(-c2nc3ccccc3o2)c2ccccc2n1	none
COc1cc2[nH]c(=S)n(C3CCCC3)c(=O)c2cc1OC	Yeast growth tox 32
Cc1nc(N2CCN(C(=O)c3ccco3)CC2)c2c3c(sc2n1)CCCC3	Yeast eIF2B 53
CCCCCOC(=O)Nc1nnc(CCC)s1	Yeast eIF2B 51
CCCn1nnnc1SCC(=O)N(C(C)C)C(C)C	none
CCC(=O)NCCSc1c[nH]c2ccccc12	Yeast eIF2B 62
COc1ccc(NC(=O)Nc2ccccc2C(=O)N2CCCC2)cc1	none (no result: Yeast growth tox)
COC(=O)c1[nH]c2ccccc2c1NC(=O)CN1CCN(C(=O)c2ccco2)CC1	none (no result: Yeast eIF2B)
C=CCNc1nc(-c2cccc(OC)c2O)nc2ccccc12	Yeast eIF2B 57
Brc1cnn(-c2nc(N3CCOCC3)nc(N3CCOCC3)n2)c1	Yeast eIF2B 52
O=C1Nc2cc3c(cc2Sc2ccccc21)OCCO3	none
COc1cc2[nH]c(=S)n(N(C(C)=O)C(C)=O)c(=O)c2cc1OC	none (no result: Yeast eIF2B)
O=C(Nc1ccc(N2CCOCC2)cc1)c1ccncc1	none (no result: Yeast growth tox)
O=C1c2cccc3cccc(c23)C(=O)N1c1ccncc1	Yeast growth tox 44
Cc1nc2ccc(-c3ccccc3)cc2o1	Yeast growth tox 32
Cc1ccc2c(c1)N(C(C)C(=O)NCCc1ccccc1)C(=O)CO2 (configuration not stated)	none
COc1ccc(C2C=C(c3ccc(Cl)cc3)Nc3nc(NC(C)=O)nn32)cc1 (configuration not stated)	none
COc1cccc(-c2nc(N3CCCCC3C)c3ccccc3n2)c1O (configuration not stated)	Yeast eIF2B 56
CC1=C(C#N)c2nc(N)c(C#N)c(C)c2/C1=C\c1ccccc1	Yeast growth tox 53
COC(=O)c1cc2nc(-c3ccc(OC)cc3)cc(C(F)(F)F)n2n1	none
CCc1nnc(N2C(=O)c3cccc4cccc(c34)C2=O)s1	none
COc1ccc(C2=CC(c3sccc3C)n3nnnc3N2)cc1 (configuration not stated)	Yeast eIF2B 56
CNC(=O)CCn1nc(-c2ccccc2)c2ccccc2c1=O	Yeast eIF2B 59
O=c1c(Cl)c(NCCCO)cnn1-c1nc2ccccc2[nH]1	Yeast eIF2B 56
Cc1nc2nc(NCc3cccs3)nn2c(C)c1Cl	none
O=C(Nc1ccncc1)c1cc2ccccc2oc1=O	Yeast eIF2B 50
CC(=O)c1c(C)[nH]c(C(=O)OC2CCCCC2=O)c1C (configuration not stated)	none
Cc1cc2n(c(=O)c1C#N)CCCN2c1cccc(Cl)c1	none
O=C(CSc1nnc(-c2ccco2)o1)NC(=O)Cc1ccccc1	none
O=C1NCCCC1C(=O)N1CCN(C(c2ccccc2)c2ccccc2)CC1 (configuration not stated)	none
COC(=O)c1cc2occc2n1CC(=O)Nc1ccc(OC)c(OC)c1	Yeast eIF2B 60
COC(=O)c1ccc(NC(=O)CSc2nccn2CCc2ccccc2)cc1	none
COC(=O)c1nn2c(C(F)(F)F)cc(-c3ccc(Br)o3)nc2c1Br	Yeast eIF2B 54
CSc1nnc(C2CCCN2)n1C (configuration not stated)	none
O=C(CCSc1nnc(-c2ccco2)o1)Nc1ccc(Cl)cc1	Yeast eIF2B 57
Cc1c(C(=O)NC(C)CN2CCCCC2)oc2ccccc12 (configuration not stated)	none (no result: Yeast eIF2B)
CCC(Sc1nc2sc(C(=O)OC)c(C)c2c(=O)n1N)C(=O)NCC1CCCO1 (configuration not stated)	Yeast eIF2B 50
CN(C)C(=O)Cn1nc(-c2ccccc2)c2ccccc2c1=O	none (no result: Yeast growth tox)
c1ccc2c(N3CCCC3)nc(-c3ccncc3)nc2c1	none (no result: Yeast growth tox)
O=c1[nH]ncc(NCCCO)c1Cl	none
Cc1nc(N)c(C#N)c(-c2ccccc2)c1C	none
Cc1ccc(-n2c(N)c(C(N)=O)sc2=S)c(C)c1	none
CCC(Sc1nc2sc(C(=O)OC)c(C)c2c(=O)n1N)C(=O)N(CC)CC (configuration not stated)	none
CC1CCCCN1C(=O)CN1C(=O)CN(C)C(=O)c2ccccc21 (configuration not stated)	none
Oc1cc(Cc2ccccc2)cnc1CN1CCCCC1	Yeast eIF2B 56
CCOC(=O)c1nn(-c2cccc(Cl)c2)c2nc(CC(C)C)c(C#N)c(=O)n12	Yeast eIF2B 50
CCCc1nnc(NC(=O)CN2C(=O)c3ccccc3C2=O)s1	none
CCOC(=O)c1ccc(NC(=O)CCC(=O)OC)cc1	none
COC(=O)c1cc2ccccc2oc1=O	none
Cc1c(C(N)=O)sc2nc(-c3ccccc3)cn12	none
COc1ccc(N2C(=O)CCC(C(=O)Nc3cccc(C)n3)C2c2ccc(OC)c(OC)c2)cc1 (configuration not stated)	none
COc1cc(OC)cc(C(C(=O)NC2CCCCC2)N(C(=O)c2ccno2)c2ccccc2)c1 (configuration not stated)	none
CN1CCN(S(=O)(=O)c2ccc(NC(=O)c3ccc(Br)s3)cc2)CC1	none
Cc1nc2c(Br)cc(Br)cc2cc1O	none
CCOc1ccc(C)cc1S(=O)(=O)n1ccc(C)n1	none (no result: Yeast eIF2B)
Cn1ncc(C#N)c1NC(=O)C1CC(c2ccc(Cl)cc2)=NO1 (configuration not stated)	none
CCOC(=O)NCc1ccc(S(=O)(=O)Nc2c(C)cccc2C)cc1	none (no result: Yeast eIF2B)
COC(=O)c1cc2occc2n1CC(=O)Nc1cc(OC)cc(OC)c1	none
Cc1c(C(=O)N2CCN(c3ccccc3F)CC2)sc2nc(-c3ccccc3)cn12	Yeast eIF2B 60
Brc1ccc(-c2cnc(-c3cccs3)o2)cc1	none (no result: Yeast eIF2B)
COc1ccc(Cl)cc1-n1c(N)c(C(N)=O)sc1=S	Yeast eIF2B 53
Cc1nc(N2CCN(c3ccccc3)CC2)c2c3c(sc2n1)CCC3	none
O=C(C1CCCN(Cc2ccccc2)C1)N1CCCCC1 (configuration not stated)	none
CCC(CC)C(=O)Nc1c2c(nn1-c1ccc(OC)cc1)CS(=O)C2 (configuration not stated)	none
COc1cc(S(=O)(=O)N(Cc2ccc(C)cc2)Cc2ccco2)ccc1-n1cnnn1	none
CN(C)/C=N/c1c(C(=O)NCc2ccccc2)nnn1Cc1ccccc1	none
